Shown are actives, neighbours in structure and some others; about 4.2% of the full set was active somewhere.
SUMO Mot1 rescue = SUMOylation pathway inhibition by Mot1-301 growth rescue; S. cerevisiae Mot1-301 growth rescue, ATP luminescence, 38.5C; percent above DMSO median, 100 means doubled; growth rescue, % at 18.8 µM; 320,000 tested, 1% active; AID 2716;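 active = every valid replicate shows activation above 250% relative to neutral control wells; inactive = the rest, any valid replicate at or below 250%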
hERG rescue = hERG (human) protection from proarrhythmic block. CHO-hERG, FluxOR thallium flux, dofetilide IC70 present. activation (rescue from dofetilide block), less the hit threshold, % at 10 µM. 310,000 tested, 0.51% active;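 active = activation above the mean of controls blocked by dofetilide plus 5 SD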;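 also: thallium influx through hERG after potassium depolarization seen as dye fluorescence rise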
KCC2 mod = modulates chloride dependent transport by human KCC2 | KCC2 cells, thallium flux FluoZin-2 fluorescence | B-score of Tl+ flux slope (higher = more flux/activation; lower = inhibition) at 10 µM | 190,000 tested, 2.2% active;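 active = thallium flux slope and its plate-corrected score both differing from the plate sample mean at a set confidence after two filtering rounds, in either direction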;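 also: slope of fluorescence scaled to starting intensity during 10 to 20 s after thallium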
Target sequence (Q9H2X9 whole entry, looked up): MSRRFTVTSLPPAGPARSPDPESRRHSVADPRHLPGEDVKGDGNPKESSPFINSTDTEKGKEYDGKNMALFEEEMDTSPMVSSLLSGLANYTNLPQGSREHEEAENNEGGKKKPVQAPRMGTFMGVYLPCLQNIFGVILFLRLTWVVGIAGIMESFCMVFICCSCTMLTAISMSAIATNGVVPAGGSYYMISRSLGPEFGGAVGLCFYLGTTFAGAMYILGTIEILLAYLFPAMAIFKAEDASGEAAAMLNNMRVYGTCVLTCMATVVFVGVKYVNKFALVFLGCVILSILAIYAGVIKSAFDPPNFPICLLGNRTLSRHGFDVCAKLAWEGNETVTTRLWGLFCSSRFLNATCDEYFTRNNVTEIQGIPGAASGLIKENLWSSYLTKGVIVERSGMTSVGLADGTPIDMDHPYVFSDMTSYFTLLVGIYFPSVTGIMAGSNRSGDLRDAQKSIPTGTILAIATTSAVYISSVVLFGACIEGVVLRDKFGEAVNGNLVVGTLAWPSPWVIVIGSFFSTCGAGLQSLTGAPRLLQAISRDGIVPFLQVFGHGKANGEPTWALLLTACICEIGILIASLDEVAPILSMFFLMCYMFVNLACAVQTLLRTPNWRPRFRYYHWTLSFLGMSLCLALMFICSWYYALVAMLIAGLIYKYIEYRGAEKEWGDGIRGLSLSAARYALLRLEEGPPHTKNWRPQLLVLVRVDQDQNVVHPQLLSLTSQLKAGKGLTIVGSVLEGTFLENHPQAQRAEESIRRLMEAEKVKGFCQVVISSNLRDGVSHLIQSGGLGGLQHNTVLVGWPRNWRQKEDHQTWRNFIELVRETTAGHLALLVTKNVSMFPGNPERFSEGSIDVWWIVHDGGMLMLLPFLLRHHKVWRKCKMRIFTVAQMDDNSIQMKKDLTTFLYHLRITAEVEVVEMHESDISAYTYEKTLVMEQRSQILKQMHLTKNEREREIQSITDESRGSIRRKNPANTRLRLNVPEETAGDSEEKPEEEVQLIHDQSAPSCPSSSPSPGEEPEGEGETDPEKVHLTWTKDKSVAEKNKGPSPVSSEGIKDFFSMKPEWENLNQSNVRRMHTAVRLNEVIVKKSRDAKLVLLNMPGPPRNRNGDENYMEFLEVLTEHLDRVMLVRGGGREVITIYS
KCNQ1 block = inhibitors of human KCNQ1 potassium channel; P51787; CHO-K1 KCNQ1, FluxOR thallium flux fluorescence; stronger effect = higher value; B-score at 10 µM; 310,000 tested, 1.3% active; AID 2642;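 active = compounds whose thallium flux B-score, printed positive for inhibition, exceeds three library SD while starting fluorescence stays within three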;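 also: channel opened by potassium depolarization with thallium stimulus after 20 min compound exposure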
AI-2 QS modul = modulates the Vibrio harveyi AI-2 quorum sensing system; AID 2094; 300,000 tested, 0.4% active; activity change, % at 7.5 µM; Vibrio harveyi JMH597 AI-2 luminescence/OD600 ratio, 9 h; stronger effect = lower value; strain lacks LuxN and CqsS sensors; 0 = neutral-control median; in the data active = activity change below about -75%, passing the limit was not always enough;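 also: luminescence divided by OD600 gain over 9 h not by final OD600 alone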
KCNQ1 pot = potentiates or activates the human KCNQ1 potassium channel. 310,000 tested, 0.35% active. CHO-K1 KCNQ1, thallium flux FluxOR fluorescence; stronger effect = higher value. AID 2648. B-score at 10 µM. P51787;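 active = fluorescence ratio B-score, a plate-corrected score, at least three library SD, with initial intensity B-score within 5 SD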
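Schedule – 37 °C overnight plating, 90-min dark dye load, 20-min compound pretreatment · System – stable KCNQ1 CHO-K1 line · Probe or stimulus – thallium- and potassium-containing depolarizing buffer · Measured by – kinetic FluxOR fluorescence, 10 s baseline plus 110 s post-stimulus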
Mot1 SUMO dose = yeast SUMO pathway inhibition in dose response; shares compounds with SUMO Mot1 rescue; S. cerevisiae Mot1-301 galactose growth, ATP luminescence, 24 h; -100 = growth of slx-deleted rescue strain; growth activity, percent, % at 42 µM; 2,300 tested, under 10 active;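 active = Signal drops as the depositor expects, and the fitted half-maximal dose is no more than ten times the top valid tested dose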;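 also: more negative values mean stronger growth rescue toward the control strain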
Hits are given with their value; 0 = inactive; ? = inconclusive; - = not tested or not shown; + = active, no number.

SMILES | SUMO Mot1 rescue | hERG rescue | KCC2 mod | KCNQ1 block | AI-2 QS modul | KCNQ1 pot | Mot1 SUMO dose
Oc1cccc2ccc(/C=C/c3ccccc3Br)nc12 | 528 | 0 | - | 0 | 0 | 0 | 0
O=[N+]([O-])c1ccc(N2CCN(c3ccccn3)CC2)c(Cl)c1 | 0 | 0 | - | 0 | 0 | 0 | -
CC(C)(c1ccccc1)c1ccc(OCCN2CCOCC2)cc1 | 444 | 0 | - | 0 | 0 | 0 | 0
CC1=CC(=O)C(C(C)C)=C/C1=N/OS(=O)(=O)c1ccccc1 | 390 | 0 | 0 | 0 | ? | 0 | 0
CCC1CSC(=Nc2ccc(C)cc2)N1C(=O)CN1C(=O)NC2(CCCC2)C1=O (stereo not given) | 0 | 0 | - | 0 | 0 | 0 | -
O=C(Nc1cccc(Cl)c1)c1ccccc1NC(=O)C1CCCCC1C(=O)O (stereo not given) | 0 | 0 | - | 0 | 0 | 0 | -
CCCCOc1ccc(CSC(=N)N)cc1Cl | 467.4 | 0 | 0 | 0 | 0 | 0 | 0
CCCC[C@@H]1CNC(=S)N1CCCC | 0 | 0 | 0 | 0 | 0 | 0 | -
Cc1ccc(-n2c(SCC(=O)N(C)C3CCS(=O)(=O)C3)nc3ccccc3c2=O)cc1 (stereo not given) | 498.9 | 0 | 0 | 0 | 0 | 0 | 0
CCOc1ccccc1C(=O)NCc1ccc2c(c1)OCO2 | 879 | 0 | - | 0 | 0 | 0 | 0
CC(C)[C@H](NS(=O)(=O)c1cccc(C(F)(F)F)c1)C(=O)OCC(=O)NC(=O)NCc1ccco1 | 0 | - | - | - | - | - | -
Cc1ccc(NC(=O)C(=O)NCC2CCCN2S(=O)(=O)c2cccs2)cc1 (stereo not given) | 464 | 0 | - | 0 | 0 | 0 | 0
Cc1ccc(S(=O)(=O)N[C@@H](Cc2ccccc2)C(=O)CCl)cc1 | 608 | - | 0 | - | 0 | - | 0
O=c1oc2cc(S(=O)(=O)NCCCO)ccc2c2ccc(S(=O)(=O)NCCCO)cc12 | 461 | 0 | 0 | 0 | 0 | 0 | 0
COCC(=O)NNC(=O)c1ccccc1OC | 438 | 0 | - | 0 | 0 | 0 | 0
Cc1ccc(CNC(=O)c2ccc(N3CCC4(CC3)CC(c3ccccc3)=NO4)c(NC(=O)c3cccc(C)c3)c2)cc1 | 947.3 | 0 | - | 0 | 0 | 0 | 0
CCCCCCNC(=O)CCCCCNS(=O)(=O)c1ccc(OC)cc1 | 0 | 0 | 0 | 0 | 0 | 0 | -
O=C1c2ccccc2C(=O)N1CCCCSc1nc2ccccc2c(=O)n1CCCN1CCOCC1 | + | 0 | 0 | 0 | 0 | 0 | 0
O=C(NCc1ccccc1)NC1CCCCC1 | 0 | 0 | 0 | 0 | 0 | 0 | -
CCC(C(=O)OCC(=O)Nc1ccc(C)c(S(=O)(=O)N2CCOCC2)c1)c1ccccc1 (stereo not given) | 0 | 0 | - | 0 | 0 | 0 | -
Cc1cc2nc(CSc3ccccc3)cc(=O)n2[nH]1 | 0 | 0 | 0 | 0 | 0 | 0 | -
COc1ccc(-c2[nH]ncc2CNCCn2cccn2)c(F)c1 | + | 0 | - | 0 | 0 | 0 | 0
COc1ccc(S(=O)(=O)N2CCCC2CNC(=O)C(=O)NCc2ccccn2)cc1 (stereo not given) | 440 | 0 | - | 0 | 0 | 0 | 0
Cc1ccc(N(CC(=O)Nc2cccc(C)c2)S(=O)(=O)c2cccc3nonc23)cc1 | 616 | 0 | - | 0 | 0 | 0 | 0
Cc1c(C)c2c(c(C)c1O)CCC(C)(C(=O)O)O2 (stereo not given) | 548 | - | - | - | - | - | 0
SMILES | SUMO Mot1 rescue | hERG rescue | KCC2 mod | KCNQ1 block | AI-2 QS modul | KCNQ1 pot | Mot1 SUMO dose
COCCN(C(=O)c1csnn1)C(C(=O)NC1CCCCC1)c1ccccc1 (stereo not given) | 441 | 0 | - | 0 | 0 | 0 | 0
Cc1nnc(NC(=O)c2cccc(S(=O)(=O)N3CCCC3)c2)s1 | 575.8 | 0 | - | 0 | 0 | 0 | 0
COc1ccc(C(=O)C2CCCN(C(=O)c3cccnc3SC)C2)c(C)c1 (stereo not given) | 0 | 0 | 0 | 0 | 0 | 0 | -
CN(C)C(=O)CSc1nc2ccc(N3C(=O)c4ccccc4C3=O)cc2s1 | 562 | 0 | 0 | 0 | 0 | 0 | 0
CCCc1ccc(C(=O)NNc2ccccc2F)cc1 | 0 | 0 | 0 | 0 | 0 | 0 | -
Cc1ccc(-c2csc3ncn(CC(=O)N4CCOCC4)c(=O)c23)cc1 | 362 | 0 | 0 | 0 | 0 | 0 | 0
CCc1nnc(NC(=O)/C=C/c2cccs2)s1 | 0 | 0 | 0 | 0 | 0 | 0 | -
CCN1C(=O)c2cccc3cccc1c23 | 0 | 0 | - | 0 | 0 | 0 | -
O=C(O)c1ccc(N=N/C(=N\Nc2ccc(C(=O)O)cc2)c2ccccc2)cc1 | 0 | 0 | - | 0 | 0 | 0 | -
CC(C)N1C(=O)S/C(=C/c2ccc(Sc3nc4ccccc4[nH]3)o2)C1=O | 0 | 0 | 0 | 0 | 0 | 0 | -
CCCCCC(=O)Nc1nnn(CCC)n1 | + | 0 | 0 | 0 | 0 | 0 | 0
CCOc1cc(S(=O)(=O)NCc2ccc3c(c2)OCO3)c(C)cc1C | 701 | 0 | - | 0 | 0 | 0 | 0
CC(=O)c1sc2nc(-c3cccs3)ccc2c1N | 0 | 0 | 0 | 0 | 0 | 0 | -
Cc1ccc(S(=O)(=O)N2CCCC2CNC(=O)C(=O)NCc2ccccn2)cc1 (stereo not given) | 0 | 0 | - | 0 | 0 | 0 | -
C=C(C)Cc1c(C)c(C#N)c2[nH]c3ccccc3n2c1=O | 690 | 0 | - | 0 | 0 | 0 | 0
Cc1ccc(S(=O)(=O)Oc2ccc(C3C4=C(CCCC4=O)N(CCC(=O)O)C4=C3C(=O)CCC4)cc2Cl)cc1 | 0 | 0 | 0 | 0 | 0 | 0 | -
CN(C(=O)COC(=O)c1cc(-c2ccc(Cl)s2)nc2ccccc12)C1CCS(=O)(=O)C1 (stereo not given) | 511.1 | 0 | 0 | 0 | 0 | 0 | 0
C=CCNC(=O)c1cc(-c2cccnc2)nc2ccccc12 | 441.3 | 0 | - | 0 | 0 | 0 | 0
Cc1cc(C(=O)N/N=C/c2ccc3c(c2)OCO3)c2ccccc2n1 | 856.0 | 0 | 0 | 0 | 0 | 0 | 0
O=C(O)CC(NC(=O)OCc1ccccc1)c1ccc(Br)cc1 (stereo not given) | 585 | 0 | - | 0 | 0 | 0 | 0
CCCOC(=O)c1ccc(O)c(OC)c1 | 398 | 0 | - | 0 | 0 | 0 | 0
O=C(O)c1cccc(CSc2nc(-c3ccc(Cl)cc3)cc(C(F)(F)F)n2)c1 | 0 | 0 | - | 0 | 0 | 0 | -
Cc1ccc(NC(=O)C2(c3cccs3)CCOCC2)cc1C | 0 | 0 | 0 | 0 | 0 | 0 | -
CSc1ccc(/C=C/C(=O)OCC(=O)c2ccc[nH]2)cc1 | 0 | - | - | - | - | - | -
COc1nccnc1NS(=O)(=O)c1ccc(NC(=O)c2cccc(C)c2)cc1 | 0 | 0 | - | 0 | 0 | 0 | -
